# Screening data deposited in PubChem BioAssay by Johns Hopkins Ion Channel Center.
# MrgX1 ag: agonists of human MrgX1 receptor, primary screen, HEK293 cells, Fluo-4 calcium flux | Mas-related G-protein coupled receptor member X1 (Homo sapiens), Q96LB2 | 310,000 compounds, 0.44% hits | B-score at 10 µM | Fluo-4 calcium fluorescence, agonist mode; hits give high values;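 active = calcium response B-score plate-corrected fluorescence ratio at least 3 library SD, with starting fluorescence B-score inside 5 SD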
# Target sequence (Q96LB2 whole entry, looked up): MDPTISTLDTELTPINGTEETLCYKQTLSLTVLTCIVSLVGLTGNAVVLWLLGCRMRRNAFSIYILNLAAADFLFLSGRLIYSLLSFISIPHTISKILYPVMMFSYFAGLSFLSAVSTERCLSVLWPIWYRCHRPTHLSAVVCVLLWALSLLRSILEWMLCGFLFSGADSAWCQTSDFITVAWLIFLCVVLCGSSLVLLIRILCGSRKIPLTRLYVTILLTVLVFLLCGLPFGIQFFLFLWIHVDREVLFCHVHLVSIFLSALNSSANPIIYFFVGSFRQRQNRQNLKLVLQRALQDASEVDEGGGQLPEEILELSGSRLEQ
#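 times = overnight plating, then 30 min 37 °C plus 30 min room-temperature dye loading | assay system = stable human MrgX1 HEK293 cell line | input = fifteen thousand cells per well | signal = kinetic calcium dye fluorescence, Fluo-4 NW | dosing = compound delivered in addition one of three | read-out = B-scored fluorescence response ratio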
# RGS4 block: RGS4 inhibitors, primary screen, cell-based, HEK293 M3R inducible RGS4, calcium flux. Regulator of G-protein signaling 4 (Homo sapiens), P49798. Fluo-4 calcium flux; hits give high values; triggered by carbachol at its EC20. B-score at 10 µM. 310,000 compounds, 0.45% hits. AID 463165, 2010;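 active = B-score, a plate-corrected calcium signal, over three deviations above library mean, with baseline fluorescence within five deviations of library mean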;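 also: RGS4 expression induced by doxycycline in cells with stable M3 receptor; B-score is computed from the integrated fluorescence ratio over baseline after carbachol; higher B-score means a larger calcium signal and so more RGS4 inhibition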
# Target sequence (P49798 whole entry, looked up): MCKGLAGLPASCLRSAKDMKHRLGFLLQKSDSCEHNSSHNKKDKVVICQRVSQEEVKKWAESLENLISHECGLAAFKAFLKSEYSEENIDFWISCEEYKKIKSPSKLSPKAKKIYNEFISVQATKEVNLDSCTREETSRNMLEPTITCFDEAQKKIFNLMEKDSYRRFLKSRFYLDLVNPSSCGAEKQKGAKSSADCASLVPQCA
# MrgX1 antagonist: antagonists of human MrgX1 receptor, primary screen, HEK293 cells, Fluo-4 calcium flux. Mas-related G-protein coupled receptor member X1 (Homo sapiens), Q96LB2. BAM8-22 antagonism; hits give low values. B-score at 10 µM. 310,000 compounds, 1.3% hits. AID 588676, 2011;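 active = calcium-response B-score plate-corrected more than 3 library SD below zero, starting fluorescence within 5 deviations, no agonist response on first addition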;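 also: peak minus trough fluorescence over baseline after final BAM8-22 challenge near maximal dose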
# RGS4 pot: RGS4 potentiators or activators, primary screen, cell-based, HEK293 M3R inducible RGS4, calcium flux | carbachol calcium flux Fluo4; hits give low values | B-score at 10 µM | 310,000 compounds, 0.92% hits;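 active = B-score of the integrated calcium signal more than 4 SD below the library mean, with starting fluorescence not abnormally high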;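 also: negative B-score means reduced calcium response which marks RGS4 activation or potentiation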
#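 test system = HEK293 cells with stable M3R and inducible RGS4 | schedule = recording 10 s baseline at 1 Hz, 100 s post-agonist | technique = Fluo4-AM (2 µM) calcium-flux fluorescence, kinetic read | measure = Agonist-evoked peak-minus-minimum fluorescence over baseline, integrated ratio, B score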
# MrgX1 allo act: positive allosteric modulators of MrgX1, primary screen, HEK293 cells, Fluo-4 calcium flux; AID 588675, 2011; 310,000 compounds, 0.63% hits; B-score at 10 µM; Mas-related G-protein coupled receptor member X1 (Homo sapiens), Q96LB2; FDSS; hits give high values;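 active = plate-corrected calcium response at least 3 library SD above typical, normal starting fluorescence, not activating the receptor alone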;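 also: compound read alongside a low EC10 to EC30 dose of BAM8-22 agonist; peak minus trough fluorescence over baseline measured at the second addition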
# RGS4 inh valid: enhanced carbachol calcium response, M3R/RGS4 cells, RGS4 inhibitor project, cell-based, validation screen, HEK293 M3R/RGS4, calcium flux; calcium response, % at 10 µM; shares compounds with RGS4 block; AID 492999, 2010; 1,700 compounds, 65% hits; carbachol calcium Fluo-4 fluorescence; carbachol added at its EC20; 0 = buffer wells, 100 = carbachol control;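 active = duplicate-averaged calcium response above the buffer-only control mean plus 5 SD of those controls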;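 also: integrated fluorescence ratio F max minus min over baseline F0; higher response in RGS4-induced cells means RGS4 inhibition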
# M3R Ca ctr: carbachol calcium response in non-induced M3R cells, confirmation, counter-screen for RGS4 inhibitor project, cell-based, HEK293 M3R; shares compounds with RGS4 block; 1,900 compounds, 20% hits; activity (percent), % at 10 µM; carbachol calcium Fluo-4; submaximal (EC20) carbachol stimulus; buffer wells 0%, carbachol control wells 100%; call rule not given here;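 also: RGS4 induction absent so cells express M3R without RGS4; higher means more calcium signal and flags a non-specific hit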
# RGS4 inh ctr2: signal in non-induced cells without carbachol, RGS4 inhibitor counter-screen | calcium response (agonist-mode artifact), % at 10 µM | HEK293 M3R/RGS4 non-induced, Fluo-4 calcium, no carbachol; normalised: buffer wells 0%, carbachol wells 100% | 1,900 compounds, 22% hits | shares compounds with RGS4 block;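 active = duplicate-averaged calcium rise in uninduced cells above buffer wells' mean plus 5 SD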
# MrgX1 ag reconf: MrgX1 receptor agonists, duplicate retest, confirmation, HEK293 cells, Fluo-4 calcium flux. Fluo-4 calcium fluorescence, FDSS. shares compounds with MrgX1 ag. activation, % at 10 µM. AID 602412, 2012. 600 compounds, 78% hits;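 active = calcium signal rise, corrected for plate position, at least 3 library SD high, with starting brightness within 5 such deviations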; also: reference of the scale not given here
# MrgX1 PAM conf: MrgX1 positive allosteric modulators, duplicate retest, confirmation, HEK293 cells, Fluo-4 calcium flux; AID 602413, 2012; Fluo-4 calcium fluorescence, FDSS; 1,200 compounds, 13% hits; shares compounds with MrgX1 allo act; activation (ratio percentage), % at 10 µM;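 active = ratio at least 3 SD above the weak peptide control, stable starting fluorescence, no direct agonism earlier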;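 also: compound followed by low BAM8-22 agonist challenge near EC20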
# MrgX1 antag conf: MrgX1 receptor antagonists, duplicate retest, confirmation, HEK293 cells, Fluo-4 calcium flux; BAM8-22 calcium flux; hits give low values; 2,300 compounds, 19% hits; remaining BAM8-22 calcium response % of control (hits give low values), % at 10 µM; shares compounds with MrgX1 antagonist;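 active = remaining agonist calcium response no higher than 100% minus 3 SD of agonist-only control wells, with starting fluorescence near control levels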;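 also: agonist BAM8-22 given at a near maximal EC90 to ECmax level; peak minus minimum fluorescence divided by baseline after agonist addition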
# HEK293 Ca flux: nonspecific calcium signal in parental HEK293, confirmation, counter-screen for MrgX1 antagonist project, parental HEK293 cells, Fluo-4 calcium flux; 4,000 compounds, 2% hits; fluorescence ratio F(max-min)/F0 at 10 µM; AID 624111, 2012; Fluo-4 calcium fluorescence, FDSS; shares compounds with MrgX1 antagonist;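 active = duplicate-averaged calcium fluorescence ratio at least three times the standard deviation of buffer wells, a nonspecific response in parental cells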
# HEK293 Ca counter: calcium response in parental HEK293 cells, primary screen, counter-screen for MrgX1 allosteric activator project, cell-based, Fluo-4 calcium flux, duplicate. fluorescence ratio F(max-min)/F0 at 10 µM. AID 624114, 2012. Fluo-4 fluorescence ratio; hits give high values. shares compounds with MrgX1 antagonist. 4,000 compounds, 0.4% hits;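 active = calcium fluorescence ratio, averaged over duplicates, at least 3 SD of the buffer-well ratio, meaning a nonspecific response in receptor-free cells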;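 also: untransfected parental HEK293 lacking MrgX1 used as counterscreen for MrgX1 allosteric activators; fluorescence change taken during the second addition on a kinetic imager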
# HEK293 Ca cntr2: calcium response in parental HEK293 cells, primary screen, counter-screen for MrgX1 agonist project, cell-based, Fluo-4 calcium flux, duplicate, agonist mode. shares compounds with MrgX1 antagonist. Fluo-4 calcium fluorescence (FDSS); hits give high values. fluorescence ratio F(max-min)/F0 at 10 µM. 4,000 compounds, 8.7% hits;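 active = calcium fluorescence ratio at least three times the spread of buffer wells, meaning a non-specific response in parental cells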
# Active calls of the source: *; i = inactive; · = not tested or not shown. In the library only some 3.5% were active in any assay of this set; here they are far more common.
SMILES,MrgX1 ag,RGS4 block,MrgX1 antagonist,RGS4 pot,MrgX1 allo act,RGS4 inh valid,M3R Ca ctr,RGS4 inh ctr2,MrgX1 ag reconf,HEK293 Ca flux,HEK293 Ca counter,HEK293 Ca cntr2,others
COc1ccc(OC)c(C(C[N+](=O)[O-])c2c(C)cc3ccccn23)c1 (stereo unspecified),i,i,i,i,i,i,i,i,·,·,·,·,
CCN(CC)c1ccc(Nc2cc3n(c(=O)n2)CCc2cc(OC)c(OC)cc2-3)cc1,i,i,-11*,i,i,·,50%*,i,·,i,i,i,MrgX1 antag conf=i
COC(=O)c1ccc(COC(=O)c2ccc(CO)cc2)o1,i,i,i,i,i,·,·,·,·,·,·,·,
CC(=O)N(c1ccccc1)C1CCCC1,i,i,i,i,i,·,·,·,·,·,·,·,
O=C(NCCNCc1cccs1)c1ccccc1F,i,i,i,i,i,·,·,·,·,·,·,·,
CCOC(=O)C(=O)C1=C(N2CCOCC2)/C(=C\c2ccc(F)cc2)CC1,27*,7.7*,i,i,i,7.0%*,i,21%*,220%*,i,i,45*,
Cc1c(Cl)ccc2c1NC(=O)[C@]21N[C@@H](Cc2ccccc2)[C@H]2C(=O)N(c3ccc(F)cc3)C(=O)[C@H]21,27*,4.9*,i,i,i,27%*,i,20%*,i,i,i,i,
O=C1/C(=C\c2ccc(O)c(O)c2)SC(=S)N1Cc1ccccc1,i,14*,-12*,i,i,16%*,36%*,42%*,·,0.31*,i,i,MrgX1 antag conf=i
COc1cc(/C=C2/C(=O)NN(c3cccc(Cl)c3)C2=O)cc(OC)c1O,79*,i,i,i,i,·,i,106%*,421%*,i,i,84*,
O=C(CCCN1C(=O)C(c2ccccc2)Oc2cccnc21)Nc1cccc(F)c1 (stereo unspecified),i,i,i,i,i,·,·,·,·,·,·,·,
COc1ccc(-c2[nH]c(-c3ccccc3)nc2SCC(=O)NC2CCCC2)cc1,29*,i,i,i,i,·,·,·,208%*,i,i,46*,
CCOC(=O)[C@@H]1[C@H]2COc3ccccc3[C@@H]2N2C(=O)N(c3ccc(Cl)cc3)C(=O)[C@@]12C,i,i,-8.1*,i,i,i,i,i,·,i,i,i,MrgX1 antag conf=i
Cc1ccccc1Nc1nc(N)nc(-c2oc3ccccc3c2C)n1,i,6*,i,i,47*,27%*,42%*,i,·,i,i,i,MrgX1 PAM conf=33%*
CCCC(=O)Nc1cccc(NC(=O)c2ccc3c(c2)OCO3)c1,i,i,i,i,i,i,i,i,·,·,·,·,
CCN(C(=O)c1cccc(Br)c1)C1CCS(=O)(=O)C1 (stereo unspecified),i,i,i,i,i,·,·,·,·,·,·,·,
CC(=O)Nc1ccc(NCN2C(=O)C3C4CCC(C4)C3C2=O)cc1 (stereo unspecified),i,i,i,i,i,·,·,·,·,·,·,·,
CCOC(=O)[C@@H]1[C@H]2COc3ccccc3[C@H]2N2C(=O)N(c3ccc(OC)cc3)C(=O)[C@]12C,i,i,-6.3*,i,i,i,i,i,·,i,i,i,MrgX1 antag conf=i
COc1ccc(C(=O)CCN2CCc3cc(OC)c(OC)cc3C2)cc1,42*,i,i,i,i,·,i,8.5%*,i,i,i,i,
CCOc1cc(/C=C2\C(=O)ON=C2c2ccccc2)cc(Br)c1O,83*,i,i,i,i,i,i,322%*,i,i,i,i,
N#C/C(=C\c1ccccc1[N+](=O)[O-])c1nc(C2CC2)cs1,i,i,i,i,i,·,·,·,·,·,·,·,
CN1CCN(/N=C/c2ccc(-c3ccccc3)cc2)CC1,i,i,i,i,i,·,·,·,·,·,·,·,
CC(C)OC(=O)CC1C(=O)NCCN1C(=S)NC(=O)c1ccc(F)cc1 (stereo unspecified),i,i,i,i,i,·,·,·,·,·,·,·,
O=C(CN(Cc1ccc(Cl)c(Cl)c1)S(=O)(=O)c1ccccc1)N/N=C\c1ccc2c(c1)OCO2,i,6.7*,i,i,i,18%*,i,i,·,·,·,·,
O=C1C(Cl)=C(NS(=O)(=O)c2ccc([N+](=O)[O-])cc2)C(=O)c2ccccc21,i,8.5*,i,i,21*,42%*,i,i,·,i,i,i,MrgX1 PAM conf=14%*
